Activity calls are given as the source filed them. The calls are words filed in the database; no cut-off is given here.
Legend:
Nitric oxide synthase 1 = Nitric oxide synthase 1 (Homo sapiens, UniProt P29475); assay: Inhibition of human recombinant nNOS expressed in Sf9 cells assessed as inhibition of conversion of [3H]-L-arginine to [3H]-L-citrulline after 45 mins by liquid scintillation counting
Outline: (§1)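 Recombinant human eNOS or nNOS from baculovirus-infected Sf9 cells in 40 mM HEPES pH 7.4 with 2.4 mM CaCl2, 1 mM MgCl2, 1 mg/mL BSA, 1 mM EDTA, 1 mM DTT, 1 μM FMN, 1 μM FAD, 10 μM BH4, 1 mM NADPH and 1.2 μM CaM. Compound preincubated 15 min at RT, then [3H]-L-arginine conversion ran 45 min at 37 °C. Stopped with pH 5.5 HEPES/EGTA/EDTA buffer. [3H]-citrulline separated on Dowex and counted by scintillation. Duplicates.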

Nitric oxide synthase 3 = target: T1, Nitric oxide synthase 3 (Homo sapiens, UniProt P29474); assay: Inhibition of human recombinant eNOS expressed in Sf9 cells assessed as inhibition of conversion of [3H]-L-arginine to [3H]-L-citrulline after 45 mins by liquid scintillation counting; outline: as §1
T1 sequence (P29474 whole entry): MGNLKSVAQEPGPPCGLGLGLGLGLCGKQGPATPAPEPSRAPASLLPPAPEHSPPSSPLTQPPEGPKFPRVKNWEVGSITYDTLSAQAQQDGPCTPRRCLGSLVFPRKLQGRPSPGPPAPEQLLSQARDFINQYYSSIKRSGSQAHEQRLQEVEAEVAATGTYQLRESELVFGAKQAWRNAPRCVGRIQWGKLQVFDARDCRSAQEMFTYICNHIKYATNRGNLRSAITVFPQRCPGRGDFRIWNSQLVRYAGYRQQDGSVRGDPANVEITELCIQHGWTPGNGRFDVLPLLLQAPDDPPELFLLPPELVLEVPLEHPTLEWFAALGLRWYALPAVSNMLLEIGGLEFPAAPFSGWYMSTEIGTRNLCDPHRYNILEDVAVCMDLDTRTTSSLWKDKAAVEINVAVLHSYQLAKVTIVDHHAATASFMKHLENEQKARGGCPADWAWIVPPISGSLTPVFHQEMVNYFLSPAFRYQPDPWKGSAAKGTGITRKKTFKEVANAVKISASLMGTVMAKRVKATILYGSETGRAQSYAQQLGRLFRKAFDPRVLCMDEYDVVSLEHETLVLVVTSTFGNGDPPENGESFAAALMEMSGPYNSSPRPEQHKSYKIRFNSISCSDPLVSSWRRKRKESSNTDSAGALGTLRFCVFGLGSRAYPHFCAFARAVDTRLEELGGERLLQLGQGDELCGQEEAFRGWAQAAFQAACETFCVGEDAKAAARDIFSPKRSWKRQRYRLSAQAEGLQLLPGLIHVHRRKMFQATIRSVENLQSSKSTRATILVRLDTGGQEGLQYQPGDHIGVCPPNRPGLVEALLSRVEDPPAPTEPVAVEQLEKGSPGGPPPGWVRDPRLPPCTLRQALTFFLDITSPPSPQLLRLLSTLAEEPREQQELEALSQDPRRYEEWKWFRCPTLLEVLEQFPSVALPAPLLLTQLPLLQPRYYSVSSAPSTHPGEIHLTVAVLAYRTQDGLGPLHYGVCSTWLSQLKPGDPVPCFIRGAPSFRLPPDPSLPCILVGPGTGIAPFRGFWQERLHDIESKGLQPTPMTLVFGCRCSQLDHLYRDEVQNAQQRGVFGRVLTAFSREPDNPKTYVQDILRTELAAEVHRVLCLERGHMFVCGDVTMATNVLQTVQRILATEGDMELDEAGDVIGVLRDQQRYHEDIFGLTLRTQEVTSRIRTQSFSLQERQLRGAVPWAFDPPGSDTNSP

[1] = target: Nitric oxide sythases; iNOS & nNOS (Homo sapiens) (UniProt P29475+P35228); assay: Selectivity ratio of IC50 for human recombinant iNOS to IC50 for human recombinant nNOS
Chain of Nitric oxide sythases; iNOS & nNOS (Homo sapiens) (P29475 whole entry, looked up): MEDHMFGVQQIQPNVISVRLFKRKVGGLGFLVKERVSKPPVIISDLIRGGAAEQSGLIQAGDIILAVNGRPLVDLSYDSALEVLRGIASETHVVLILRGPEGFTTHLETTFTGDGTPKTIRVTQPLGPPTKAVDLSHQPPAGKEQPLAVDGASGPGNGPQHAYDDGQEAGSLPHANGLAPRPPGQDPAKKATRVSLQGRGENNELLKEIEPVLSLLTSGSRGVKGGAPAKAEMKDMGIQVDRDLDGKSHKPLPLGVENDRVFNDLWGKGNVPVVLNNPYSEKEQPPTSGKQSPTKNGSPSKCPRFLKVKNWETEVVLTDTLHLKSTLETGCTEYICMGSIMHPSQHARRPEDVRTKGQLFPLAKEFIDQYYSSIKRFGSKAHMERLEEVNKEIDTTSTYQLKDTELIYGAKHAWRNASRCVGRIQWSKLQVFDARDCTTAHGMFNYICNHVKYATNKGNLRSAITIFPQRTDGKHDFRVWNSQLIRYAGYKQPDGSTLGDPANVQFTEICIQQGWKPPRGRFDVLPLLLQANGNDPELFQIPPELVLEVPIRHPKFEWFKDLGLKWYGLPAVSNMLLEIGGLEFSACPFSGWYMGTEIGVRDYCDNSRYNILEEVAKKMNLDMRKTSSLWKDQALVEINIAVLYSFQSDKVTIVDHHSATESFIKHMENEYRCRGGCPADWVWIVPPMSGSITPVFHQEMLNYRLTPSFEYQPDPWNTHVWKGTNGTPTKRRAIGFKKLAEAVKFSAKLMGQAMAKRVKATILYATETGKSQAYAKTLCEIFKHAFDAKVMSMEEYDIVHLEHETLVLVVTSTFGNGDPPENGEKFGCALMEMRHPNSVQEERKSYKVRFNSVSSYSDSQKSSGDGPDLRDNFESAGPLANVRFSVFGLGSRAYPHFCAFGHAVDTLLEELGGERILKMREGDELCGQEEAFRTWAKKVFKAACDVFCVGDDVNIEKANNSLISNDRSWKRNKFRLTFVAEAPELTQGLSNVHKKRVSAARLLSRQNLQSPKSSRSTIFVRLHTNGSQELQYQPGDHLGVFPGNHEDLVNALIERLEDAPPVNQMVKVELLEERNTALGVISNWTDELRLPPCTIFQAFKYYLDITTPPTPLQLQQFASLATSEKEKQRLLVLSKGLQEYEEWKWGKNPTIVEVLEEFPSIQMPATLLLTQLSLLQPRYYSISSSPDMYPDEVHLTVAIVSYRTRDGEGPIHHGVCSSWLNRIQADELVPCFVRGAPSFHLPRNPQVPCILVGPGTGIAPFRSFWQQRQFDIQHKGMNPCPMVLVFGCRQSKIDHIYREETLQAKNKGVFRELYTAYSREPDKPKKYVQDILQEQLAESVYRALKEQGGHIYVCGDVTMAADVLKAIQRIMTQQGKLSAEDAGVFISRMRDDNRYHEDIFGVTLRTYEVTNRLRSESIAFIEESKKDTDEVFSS
Chain of Nitric oxide sythases; iNOS & nNOS (Homo sapiens) (P35228 whole entry, looked up): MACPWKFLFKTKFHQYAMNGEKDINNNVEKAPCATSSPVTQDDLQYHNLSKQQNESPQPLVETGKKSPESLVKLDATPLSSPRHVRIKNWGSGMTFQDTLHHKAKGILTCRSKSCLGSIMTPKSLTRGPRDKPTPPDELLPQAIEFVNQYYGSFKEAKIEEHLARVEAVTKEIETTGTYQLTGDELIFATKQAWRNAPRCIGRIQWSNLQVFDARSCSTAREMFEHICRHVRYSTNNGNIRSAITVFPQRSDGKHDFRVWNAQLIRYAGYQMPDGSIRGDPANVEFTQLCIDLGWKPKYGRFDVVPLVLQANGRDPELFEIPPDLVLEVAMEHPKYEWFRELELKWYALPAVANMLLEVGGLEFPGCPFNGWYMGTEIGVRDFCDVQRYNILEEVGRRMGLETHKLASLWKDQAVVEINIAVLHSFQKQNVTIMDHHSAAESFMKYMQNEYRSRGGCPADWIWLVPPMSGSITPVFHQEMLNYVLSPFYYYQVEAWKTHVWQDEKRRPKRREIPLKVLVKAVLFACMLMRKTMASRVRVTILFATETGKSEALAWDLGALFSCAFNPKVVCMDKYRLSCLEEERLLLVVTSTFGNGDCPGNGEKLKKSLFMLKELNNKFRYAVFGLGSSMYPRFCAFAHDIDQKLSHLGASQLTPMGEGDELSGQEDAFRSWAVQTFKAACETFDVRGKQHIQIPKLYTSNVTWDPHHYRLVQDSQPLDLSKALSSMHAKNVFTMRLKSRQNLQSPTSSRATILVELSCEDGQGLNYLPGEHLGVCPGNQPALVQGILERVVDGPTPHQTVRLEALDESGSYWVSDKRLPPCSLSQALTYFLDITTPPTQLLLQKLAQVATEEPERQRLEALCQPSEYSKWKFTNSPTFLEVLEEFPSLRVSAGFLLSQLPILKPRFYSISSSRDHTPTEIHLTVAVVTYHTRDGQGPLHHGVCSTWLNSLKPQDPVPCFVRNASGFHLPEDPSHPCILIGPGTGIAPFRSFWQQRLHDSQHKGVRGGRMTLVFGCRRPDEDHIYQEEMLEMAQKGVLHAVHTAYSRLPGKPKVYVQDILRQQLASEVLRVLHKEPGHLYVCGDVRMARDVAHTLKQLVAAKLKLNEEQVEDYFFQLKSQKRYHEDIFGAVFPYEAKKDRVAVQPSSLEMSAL
Outline: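 Recombinant human nNOS and iNOS were expressed in baculovirus-infected Sf9 cells, and the assay measured [³H]-L-arginine to [³H]-L-citrulline conversion. nNOS buffer: 40 mM HEPES pH 7.4 with CaCl₂, MgCl₂, BSA, 1 mM NADPH and 1.2 μM CaM. iNOS buffer: 100 mM HEPES pH 7.4 with 120 μM NADPH and 100 nM CaM. Compound was preincubated 15 min at RT, then reacted 45 min at 37 °C. Citrulline was separated on DOWEX and counted by scintillation, in duplicate. The ratio is IC50 iNOS/IC50 nNOS.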

[2] = target: T2, Nitric oxide synthase 3 (Homo sapiens) (UniProt P29474); assay: Inhibition of eNOS in human arteries precontracted with U46619 assessed as inhibition of acteylcholine-induced vasorelaxation at 1 to 100 uM after 50 mins
T2 sequence (whole entry): T1 sequence (P29474 whole entry)
Outline: (§2)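 Human resistance artery rings of about 2 mm from surgical explants, wire-mounted in myograph baths of Krebs-bicarbonate PSS gassed with 95% O2/5% CO2 at 37 °C. Rings equilibrated at least 30 min with washes every 15 min, then standardised. Isometric tension recorded during ACh relaxation (10^-10 to 10^-5 M).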

[3] = target: T2, Nitric oxide synthase 3 (Homo sapiens); assay: Inhibition of eNOS in human arteries precontracted with U46619 assessed as inhibition of acteylcholine-induced vasorelaxation at 1 to 100 uM after 50 mins in the presence of 1 mM L-arginine; outline: as §2
Cytochrome P450 2C9 = Cytochrome P450 2C9 (Homo sapiens, UniProt P11712); assay: Inhibition of CYP2C9 using MFC as substrate; format: ADME
Chain of Cytochrome P450 2C9 (P11712 whole entry): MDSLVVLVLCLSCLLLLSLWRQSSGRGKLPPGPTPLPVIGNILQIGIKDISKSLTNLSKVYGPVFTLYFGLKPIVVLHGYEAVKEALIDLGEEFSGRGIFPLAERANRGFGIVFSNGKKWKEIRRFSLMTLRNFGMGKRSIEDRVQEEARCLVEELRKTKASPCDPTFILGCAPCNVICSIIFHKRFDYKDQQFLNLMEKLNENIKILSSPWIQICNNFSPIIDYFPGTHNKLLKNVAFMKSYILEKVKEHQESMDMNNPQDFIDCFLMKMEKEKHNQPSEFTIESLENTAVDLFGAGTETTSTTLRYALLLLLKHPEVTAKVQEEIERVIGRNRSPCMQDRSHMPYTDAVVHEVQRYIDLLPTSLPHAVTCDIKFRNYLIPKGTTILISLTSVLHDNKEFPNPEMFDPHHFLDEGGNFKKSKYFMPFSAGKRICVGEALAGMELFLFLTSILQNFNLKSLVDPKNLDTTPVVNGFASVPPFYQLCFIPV
Outline: (§3)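 Insect-cell microsomes expressing single human CYP isozymes, incubated at 37 °C with an NADPH regenerating system (NADP+, glucose-6-phosphate, G6P dehydrogenase, MgCl2) and an isozyme-specific fluorogenic substrate. Formation of the fluorescent metabolite was measured with and without test compound across 0.0457–100 μM. An enzyme-selective inhibitor served as positive control. Duplicate determinations, IC50 reported.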

[4] = target: Nitric oxide synthase, inducible (Homo sapiens, UniProt P35228); assay: Inhibition of human recombinant iNOS expressed in Sf9 cells assessed as inhibition of conversion of [3H]-L-arginine to [3H]-L-citrulline after 45 mins by liquid scintillation counting
Chain of Nitric oxide synthase, inducible (P35228 whole entry): as the sequence (P35228 whole entry, looked up) above
Outline: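 Recombinant human iNOS from baculovirus-infected Sf9 cells in 100 mM HEPES pH 7.4 with 1 mM CaCl2, 1 mM EDTA, 1 mM DTT, 1 μM FMN, 1 μM FAD, 10 μM BH4, 120 μM NADPH and 100 nM CaM. Compound preincubated 15 min at RT, then 45 min at 37 °C. [3H]-citrulline from [3H]-L-arginine separated on Dowex and counted by scintillation. Duplicates.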

Cytochrome P450 2C19 = Cytochrome P450 2C19 (Homo sapiens, UniProt P33261); assay: Inhibition of CYP2C19 using CEC as substrate; format: ADME; outline: as §3
Chain of Cytochrome P450 2C19 (P33261 whole entry): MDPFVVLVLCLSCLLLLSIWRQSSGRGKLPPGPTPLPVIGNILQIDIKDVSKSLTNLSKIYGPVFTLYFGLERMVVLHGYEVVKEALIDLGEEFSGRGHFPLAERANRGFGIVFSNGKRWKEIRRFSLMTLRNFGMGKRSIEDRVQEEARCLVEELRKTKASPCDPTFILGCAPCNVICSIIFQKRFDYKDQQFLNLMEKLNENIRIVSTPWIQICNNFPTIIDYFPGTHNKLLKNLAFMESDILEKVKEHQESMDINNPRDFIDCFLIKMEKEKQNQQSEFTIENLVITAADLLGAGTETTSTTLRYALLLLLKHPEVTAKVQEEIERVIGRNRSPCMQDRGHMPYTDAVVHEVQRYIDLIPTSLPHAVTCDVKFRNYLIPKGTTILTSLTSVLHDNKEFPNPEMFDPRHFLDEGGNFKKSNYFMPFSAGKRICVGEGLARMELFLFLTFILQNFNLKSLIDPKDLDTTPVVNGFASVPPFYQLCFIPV

Cytochrome P450 2D6 = Cytochrome P450 2D6 (Homo sapiens, UniProt P10635); assay: Inhibition of CYP2D6 using AMMC as substrate; format: ADME; outline: as §3
Chain of Cytochrome P450 2D6 (P10635 whole entry): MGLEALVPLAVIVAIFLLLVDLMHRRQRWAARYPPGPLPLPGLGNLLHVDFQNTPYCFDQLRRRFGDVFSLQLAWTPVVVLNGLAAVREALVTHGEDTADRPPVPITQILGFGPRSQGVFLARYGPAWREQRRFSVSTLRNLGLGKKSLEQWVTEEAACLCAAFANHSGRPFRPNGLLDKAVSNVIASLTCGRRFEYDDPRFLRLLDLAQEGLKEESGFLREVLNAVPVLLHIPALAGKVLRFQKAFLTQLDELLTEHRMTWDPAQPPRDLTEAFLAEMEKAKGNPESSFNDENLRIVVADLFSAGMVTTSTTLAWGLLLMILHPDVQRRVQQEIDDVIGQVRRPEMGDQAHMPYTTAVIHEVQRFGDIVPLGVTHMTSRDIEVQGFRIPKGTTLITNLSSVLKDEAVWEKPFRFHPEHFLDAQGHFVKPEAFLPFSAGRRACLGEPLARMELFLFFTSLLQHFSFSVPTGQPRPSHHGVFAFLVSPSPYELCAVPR

Cytochrome P450 3A4 [5] = target: T3, Cytochrome P450 3A4 (Homo sapiens, UniProt P08684); assay: Inhibition of CYP3A4 using BQ as substrate; format: ADME; outline: as §3
T3 sequence (P08684 whole entry): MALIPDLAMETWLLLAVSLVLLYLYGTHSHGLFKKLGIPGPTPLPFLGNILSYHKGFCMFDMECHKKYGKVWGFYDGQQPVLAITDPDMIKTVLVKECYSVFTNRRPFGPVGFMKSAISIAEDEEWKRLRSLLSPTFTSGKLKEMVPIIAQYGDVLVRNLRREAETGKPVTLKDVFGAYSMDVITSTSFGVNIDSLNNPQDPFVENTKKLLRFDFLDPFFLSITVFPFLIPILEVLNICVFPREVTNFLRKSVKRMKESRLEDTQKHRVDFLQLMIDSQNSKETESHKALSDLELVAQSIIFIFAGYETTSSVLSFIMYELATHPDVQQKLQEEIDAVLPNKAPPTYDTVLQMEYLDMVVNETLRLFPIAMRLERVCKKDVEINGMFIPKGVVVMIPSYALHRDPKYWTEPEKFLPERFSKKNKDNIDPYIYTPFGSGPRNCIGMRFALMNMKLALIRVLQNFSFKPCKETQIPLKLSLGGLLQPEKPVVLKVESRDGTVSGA

Cytochrome P450 3A4 [6] = target: T3, Cytochrome P450 3A4; assay: Inhibition of CYP3A4 using BFC as substrate; format: ADME; outline: as §3
Cytochrome P450 1A2 = target: T4, Cytochrome P450 1A2 (Homo sapiens, UniProt P05177); assay: Inhibition of CYP1A2 using CEC as substrate; format: ADME; outline: as §3
T4 sequence (P05177 whole entry): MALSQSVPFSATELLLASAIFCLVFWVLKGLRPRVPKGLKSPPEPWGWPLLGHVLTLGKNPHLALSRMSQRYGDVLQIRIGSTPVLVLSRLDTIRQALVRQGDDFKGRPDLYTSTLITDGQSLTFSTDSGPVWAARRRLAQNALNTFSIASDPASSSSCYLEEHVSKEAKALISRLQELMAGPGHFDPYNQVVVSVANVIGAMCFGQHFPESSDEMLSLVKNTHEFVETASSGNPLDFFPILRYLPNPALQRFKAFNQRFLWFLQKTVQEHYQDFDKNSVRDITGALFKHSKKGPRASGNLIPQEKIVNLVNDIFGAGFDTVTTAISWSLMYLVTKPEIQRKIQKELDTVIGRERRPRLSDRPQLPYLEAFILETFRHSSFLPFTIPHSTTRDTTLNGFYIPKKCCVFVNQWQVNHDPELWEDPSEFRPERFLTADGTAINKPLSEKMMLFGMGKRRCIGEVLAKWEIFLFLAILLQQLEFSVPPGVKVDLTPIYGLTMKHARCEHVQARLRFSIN

Rattus norvegicus [7] = assay: Analgesic activity in rat SNL model assessed as reversal of thermal hyperalgesia at 60 mg/kg, ip administered as single dose measured at 90 mins; format: functional; conditions: route intraperitoneal
Outline: (§4)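 Rat Chung model: L5 and L6 spinal nerves tightly ligated with 4-0 silk distal to the DRG under halothane anaesthesia, animals recovered in individual cages. Single intraperitoneal dose, 10 or 60 mg/kg. Read-out was paw withdrawal latency to radiant heat, expressed as percent reversal of thermal hyperalgesia over time after dosing.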

Rattus norvegicus [8] = assay: Analgesic activity in ip dosed rat spinal nerve ligation model assessed as reversal of thermal hyperalgesia measured after 60 to 120 mins; format: functional, organism-based; outline: as §4
Gerbillinae = assay: Neuroprotective activity in gerbil cerebral ischemia model; format: functional
[9] = target: T2, Nitric oxide synthase 3 (Homo sapiens); assay: Inhibition of eNOS in human arteries precontracted with U46619 assessed as inhibition of acteylcholine-induced vasorelaxation after 50 mins; outline: as §2
[10] = target: T2, Nitric oxide synthase 3 (Homo sapiens); assay: Inhibition of eNOS in human arteries precontracted with U46619 assessed as inhibition of acteylcholine-induced vasorelaxation at 100 uM after 50 mins in the presence of 1 mM L-arginine; outline: as §2
Homo sapiens = organism: Homo sapiens; assay: Antimigraine activity in migraine patients relative to placebo treated control; format: functional

Chain of Nitric oxide synthase 1 (P29475 whole entry): as the sequence (P29475 whole entry, looked up) above

SMILES	IC50 (Nitric oxide synthase 1) [µM]	IC50 (Nitric oxide synthase 3) [µM]	Ratio IC50 [1]	IC50 [4] [µM]	also measured
CN1CCC(c2c[nH]c3cc(NC(=N)c4cccs4)ccc23)CC1	0.12	10.7	78	–	–
CN1CC=C(c2c[nH]c3cc(NC(=N)c4cccs4)ccc23)CC1.Cl.Cl	0.8	26.5	15	12.3	inhibition [2]: inactive; inhibition [3]: inactive; IC50 (Cytochrome P450 2C9; read-out: IC50): 72.7 µM; IC50 (Cytochrome P450 2C19): 40.1 µM; IC50 (Cytochrome P450 2D6): 63.2 µM; IC50 (Cytochrome P450 3A4 [5]): > 100 µM; IC50 (Cytochrome P450 3A4 [6]): 74.8 µM; IC50 (Cytochrome P450 1A2; read-out: IC50): > 100 µM; Activity (Rattus norvegicus [7]): 67%; Activity (Rattus norvegicus [8]): Dose-dependent effect
CN1CCC[C@@H]1CCn1ccc2ccc(/N=C(\N)c3cccs3)cc21	–	–	225	–	–
N=C(Nc1ccc2c(C3CN4CCC3CC4)c[nH]c2c1)c1cccs1 (single isomer, unassigned; enantiomer 2)	–	–	309	–	–
N=C(Nc1ccc2c(C3CN4CCC3CC4)c[nH]c2c1)c1cccs1 (racemic) [listing 1 of 2 here]	1.23	33.3	–	18.4	–
N=C(Nc1ccc2c(C3CN4CCC3CC4)c[nH]c2c1)c1cccs1 (single isomer, unassigned; enantiomer 1) [listing 1 of 2 here]	–	–	98	–	–
CN1CCC(c2c[nH]c3cc(NC(=N)c4cccs4)ccc23)C1 (stereo unspecified)	–	–	13	2.6	–
FC(F)(F)c1ccccc1-n1ccnc1	–	–	–	–	Activity (Gerbillinae): 8%
N=C(Nc1ccc(CCNCc2cccc(Cl)c2)cc1)c1cccs1	–	–	–	–	Activity (Gerbillinae): 44%
COC(=O)[C@@H](N)CCCNC(=N)N[N+](=O)[O-]	0.69	0.68	1.2	0.83	inhibition [9]: Dose-dependent effect; inhibition [10]: inactive
N=C(Nc1ccc2c(C3CN4CCC3CC4)c[nH]c2c1)c1cccs1 (racemic) [listing 2 of 2 here]	–	–	15	–	–
N=C(Nc1ccc2c(C3CN4CCC3CC4)c[nH]c2c1)c1cccs1 (single isomer, unassigned; enantiomer 1) [listing 2 of 2 here]	0.53	23.3	–	52.1	–
CNC(=N)NCCC[C@H](N)C(=O)O.Cl.Cl	–	–	–	–	Activity (Homo sapiens): 67%
O=[N+]([O-])c1cccc2cn[nH]c12 [7-NITROINDAZOLE]	–	–	–	–	Activity (Gerbillinae): 22%
N=C(Nc1ccc2c(C3=CN4CCC3CC4)c[nH]c2c1)c1cccs1	1.5	–	6	8.4	–
Cl.Cl.N=C(Nc1ccc2c(C3CN4CCC3CC4)c[nH]c2c1)c1cccs1 (single isomer, unassigned; enantiomer 2)	0.45	40.6	–	139	IC50 (Cytochrome P450 2C9): Not Active; IC50 (Cytochrome P450 2C19): 49.6 µM; IC50 (Cytochrome P450 2D6): > 100 µM; IC50 (Cytochrome P450 3A4 [5]): > 100 µM; IC50 (Cytochrome P450 3A4 [6]): 100 µM; IC50 (Cytochrome P450 1A2): Not Active
